Shown are actives, neighbours in structure and some others; about 1.5% of the full set was active somewhere.
Hck-Nef inh = inhibitors of human Hck kinase activated by Nef. Recombinant Hck-YEEI plus Nef, Z-Lyte FRET kinase assay. inhibition, % at 20 µM. actives 0.68% (n = 220,000);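 active = Hck-Nef kinase inhibition above about 50%, limit read from the data; inactive = inhibition below that limit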;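 also: 0% = DMSO with Hck plus Nef and 100% = Hck alone without Nef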
Runt-CBFb FRET = blocks binding of human RUNX1 Runt domain to CBFb | Q01196+Q13951 | actives 0.46% (n = 220,000) | AID 1496 | inhibition, % at 20 µM | Cerulean-Runt/Venus-CBFb FRET ratio 530/480, 1 h;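 active = inhibition over about 50% at 20 µM in the single-dose screen, limit read from the data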;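 also: 0% = DMSO wells and 100% = excess unlabeled CBFb competitor control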
Target sequence (Q01196 whole entry, looked up, the tested form may be a part): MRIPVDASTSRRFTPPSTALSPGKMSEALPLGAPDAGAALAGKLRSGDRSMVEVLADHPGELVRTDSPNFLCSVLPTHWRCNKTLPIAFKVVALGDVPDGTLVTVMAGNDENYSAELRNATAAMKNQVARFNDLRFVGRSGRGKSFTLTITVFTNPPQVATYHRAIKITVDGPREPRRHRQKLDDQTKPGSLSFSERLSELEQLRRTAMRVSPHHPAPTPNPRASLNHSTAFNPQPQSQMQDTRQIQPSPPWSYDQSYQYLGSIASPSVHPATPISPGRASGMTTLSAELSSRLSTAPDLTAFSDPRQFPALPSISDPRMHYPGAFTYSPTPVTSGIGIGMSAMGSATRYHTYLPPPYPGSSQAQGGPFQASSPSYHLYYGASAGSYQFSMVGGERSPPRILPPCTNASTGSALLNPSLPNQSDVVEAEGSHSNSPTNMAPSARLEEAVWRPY
Target sequence (Q13951 whole entry, looked up, the tested form may be a part): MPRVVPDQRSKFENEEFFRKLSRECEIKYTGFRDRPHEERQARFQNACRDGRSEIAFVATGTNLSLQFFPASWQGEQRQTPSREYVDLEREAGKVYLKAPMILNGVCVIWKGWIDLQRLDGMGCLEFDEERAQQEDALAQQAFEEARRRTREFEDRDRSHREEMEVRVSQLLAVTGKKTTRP
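Assay system: Cerulean-tagged RUNX1 Runt domain (FRET donor) fusion protein / Amount: 100 nM each of Venus-CBFb and Cerulean-Runt domain / Medium: Tris buffer pH 7.5 with salts and BSA / Also added: Venus-CBFb 100 nM / Schedule: 1 h complex formation plus 1 h compound treatment, room temperature / Signal: FRET fluorescence / Read-out: loss of energy transfer signal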
CaV13 FRET inh = Disruptors of the CACNA1D IQ motif to Ca2+-dependent inactivation inhibitor domain association, primary screening, Förster resonance energy transfer in intact living …. HEK cells, CFP/YFP FRET ICDI-IQ, plate reader, 10 min; percent FRET-ratio fall versus neutral wells. inhibition, % at 12.3 µM. actives 0.098% (n = 340,000). AID 743397;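 active = mean replicate inhibition of at least 30% and at least 1% of replicates passing that level; inconclusive = only one of the two criteria is met; inactive = neither criterion is met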;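 also: 0% = median of the neutral control wells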
RanGTP-Impb inh = inhibitors of RanGTP-importin-beta interaction, primary screen, biochemical, FRET, CFP-Ran, YFP-importin-beta, homogeneous; cell-free CFP-Ran/YFP-importin-beta FRET ratio; inhibition, % (test concentration not listed); actives 1.1% (n = 300,000);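 active = more than half of the replicate wells show a fall in the fluorescence ratio signal beyond about 16%, limit read from the data, passing the limit was not always enough; inconclusive = exactly half of the replicate wells pass the set limit; inactive = fewer than half of replicates pass the limit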;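 also: 0% = DMSO wells and 100% = Ran loaded with GDP instead of GTP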
Runt-SMMHC FRET = Runt domain-CBFb-SMMHC interaction inhibition. Cerulean-Runt/Venus-CBFb-SMMHC FRET ratio 530/480, 1 h. AID 1434. inhibition, % at 20 µM. actives 0.74% (n = 220,000);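 active = mean inhibition across duplicate retests at 20 µM reaching about 50%, limit read from the data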;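 also: 0% = DMSO wells and 100% = wells with excess untagged CBFb-SMMHC; inhibitors lower the FRET ratio by blocking Runt binding to CBFb-SMMHC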
An asterisk follows results filed as active; ? = inconclusive; nt = no result given; + = active, no number.

SMILES	Hck-Nef inh	Runt-CBFb FRET	CaV13 FRET inh	RanGTP-Impb inh	Runt-SMMHC FRET
N#CCC(=O)N/N=C/c1c(-c2ccccc2)n(-c2ccccc2)c2ccccc12	nt	nt	-7	0	nt
Cc1ccc(-c2ccc(NC(=O)C3C4C=CC(C4)C3C(=O)O)cc2)o1 (centres undefined)	2	8	-3	30*	5
Nc1ccc2nc(-c3ccccc3)cnc2c1	nt	nt	+	-47	nt
N#CC(C(=O)NCc1ccccc1)c1nc2ccccc2nc1N1CCCC1 (centres undefined)	-2	32	nt	35*	66*
COc1ccc2nc(N3CCC(O)CC3)c(C#N)cc2c1	0	42	-9	51*	75*
NC(=O)c1ccc(NC(=O)CN2CCN(S(=O)(=O)c3ccc4c(c3)OCCO4)CC2)cc1	nt	nt	-4	nt	nt
CC(=O)N1CCN(c2nc3cc4c(cc3nc2NS(=O)(=O)c2ccccc2)OCCO4)CC1	10	92*	-4	43*	44
COc1ccc(NC(=O)CCc2nnc3ccc(N4CCC5(CC4)OCCO5)nn23)cc1	nt	nt	-16	-1	nt
CCCCn1c(NCc2ccccc2O)nc2ccccc21	16	0	-6	2	0
COCCNC(=O)/C(C#N)=C/c1c(N2CCN(C)CC2)nc2ccccn2c1=O	nt	nt	-1	97*	nt
O=C1NCCCc2c1oc1cc(Br)c(O)c(Br)c21	-5	11	-5	-5	16
COc1cc(S(=O)(=O)N2CCOCC2)cc(C(=O)OCC(=O)NCc2ccco2)c1OC	nt	nt	-6	nt	nt
CCN(C(=O)c1cc2c(=O)n3ccccc3nc2n1CCCOC)C1CCCCC1	nt	nt	-7	2	nt
N#Cc1c(N)n(C2CCCCC2)c2nc3ccccc3nc12	12	78*	nt	43*	58*
COc1cc(-n2nc(C)c3c2OC(N)=C(C#N)C3c2ccccc2)c(Cl)c(Br)c1O (centres undefined)	1	5	-3	65*	8
COc1ccc(C2c3ccc(O)cc3Oc3ncn(Cc4ccco4)c(=N)c32)cc1 (centres undefined)	18	97*	-6	3	28
Cc1ccc(C(=O)/C=C/NCc2ccc(F)cc2)cc1	5	2	-5	31*	-1
COc1ccc(CCNC(=O)CN2C(=O)NC3(CCCCC3C)C2=O)cc1 (centres undefined)	nt	nt	-6	nt	nt
CCOC(=O)c1c(NC(=O)c2ccco2)n(C2CCCCC2)c2nc3ccccc3nc12	15	19	4	79*	32
Cc1cccc(S(=O)(=O)C(C#N)c2nc3ccccc3nc2N2CC(C)OC(C)C2)c1 (centres undefined)	3	-15	-11	?	27
CC(=O)c1sc(N/N=C\c2ccccc2O)nc1C	13	nt	-4	38*	nt
COc1ccc2oc(=O)c(C(=O)OCc3ccccc3)cc2c1	nt	nt	-5	19*	nt
O=C(Nc1ccc(F)cc1)C(c1ccncc1)N1CCN(CC(=O)N2CCCC2)CC1 (centres undefined)	nt	nt	-4	nt	nt
Nc1cccc(C(=O)NCCNC(=O)c2cccc(N)c2)c1	nt	nt	-18	4	nt
CC(Sc1ccccc1)C(=O)N1CCN(S(=O)(=O)c2cccc(Br)c2)CC1 (centres undefined)	nt	nt	-3	-1	nt
SMILES	Hck-Nef inh	Runt-CBFb FRET	CaV13 FRET inh	RanGTP-Impb inh	Runt-SMMHC FRET
N#CCN(C(=O)COC(=O)CCCNC(=O)c1ccc(Cl)cc1)c1ccccc1	nt	nt	-3	nt	nt
CC(C)CN(CCCNC(=O)CN1N=C(c2ccc(Cl)cc2)CCC1=O)CC(C)C	nt	nt	-3	-2	nt
CC(NC(=O)OC(C)(C)C)C(=O)Oc1cc2oc(=O)cc(-c3ccccc3)c2cc1Cl (centres undefined)	4	19	nt	1	79*
CCOC(=O)C1C(=O)C=C(c2ccc(C)cc2)CC1c1ccco1 (centres undefined)	-2	10	-5	?	10
CCCCC(CC)Cn1c(N)c(C#N)c2nc3ccccc3nc21 (centres undefined)	6	44	-5	49*	101*
COC(=O)c1ccc(Oc2c(C(F)(F)F)oc3c(CN4CCN(C)CC4)c(O)ccc3c2=O)cc1	-1	-9	nt	39*	-31
COc1cccc(NC(=O)C2CCCO2)c1 (centres undefined)	nt	nt	-11	-1	nt
CNC(=O)c1cc2c(=O)n3cc(C)ccc3nc2n(Cc2ccco2)c1=N	nt	88*	nt	nt	42
Cn1c(NNC(=O)c2c(F)cccc2F)cc(=O)n(C)c1=O	5	11	-2	9	6
Cc1ccc(S(=O)(=O)NC(CCC(N)=O)C(=O)NCc2ccc3c(c2)OCO3)c(C)c1 (centres undefined)	nt	nt	-4	nt	nt
COCCN1C=C(C(=O)OC)C(c2ccc(OC)c(OC)c2)C(C(=O)OC)=C1	23	12	-8	6	39
CCCS(=O)(=O)c1nc(S(=O)(=O)c2ccc(C)cc2)c(NCc2ccccn2)s1	26	3	2	5	0
CCOc1ccc2[nH]c3ncccc3c(=O)c2c1	nt	nt	-3	34*	nt
CC(C)CCN(CC(=O)NCc1ccc(F)cc1)S(=O)(=O)c1ccccc1F	nt	nt	-4	3	nt
CCc1ccc(/C=C2\Oc3c(ccc(O)c3CN3CCN(CCO)CC3)C2=O)cc1	-21	12	-14	12	81*
Cc1c(C(=O)O)cccc1-n1c(C)cc(/C=N/Nc2ccc([N+](=O)[O-])cn2)c1C	62*	-9	-2	3	-18
Cc1csc(NC(=O)c2cc(=O)[nH]c3ccc(S(=O)(=O)N4CCOCC4)cc23)n1	26	80*	9	5	118*
CCOC(=O)c1cc(C#N)c(SCC(=O)c2cc(C#N)c(SC)nc2C)nc1C	nt	-10	-13	20*	41
Nc1nc(N)c2nc(-c3ccccc3)c(N)nc2n1	28	26	-5	-1	56*
Cc1cc(C)cc(-n2c3nc4ccccc4nc3c3c(=O)n(Cc4ccco4)cnc32)c1	7	33	nt	19*	nt
O=C1c2ccccc2NC(c2ccc(Br)s2)N1O (centres undefined)	nt	nt	-4	2	nt
CCOC(=O)C(C(=O)OCC)N(C#N)c1nc(N(C)C)nc(N(C)C)n1	19	-1	4	5	-1
CCOC(=O)N1CCN(c2nc(-c3ccccc3)c3ccccc3n2)CC1	nt	nt	nt	18*	nt
O=C(NCc1ccco1)c1cnn2c(C(F)F)cc(-c3ccccc3)nc12	4	6	-5	32*	21
CC(C)S(=O)(=O)C1=NSC2=NC(=O)/C(=C\c3ccc(-c4ccccc4)o3)C(=N)N21	3	14	-12	?	82*
